Assay results taken from ChEMBL document CHEMBL5029189, “Development of a 1,2,4-Triazole-Based Lead Tankyrase Inhibitor: Part II” (J Med Chem, 2021).
The source made the active and inactive calls. The calls are words filed in the database; no cut-off is given here.

Tests used:
[1] = Inhibition of Wnt/beta-catenin signaling pathway in HEK293T cells incubated for 24 hrs by dual-Glo luciferase assay; assay type: cell-based; conditions: Homo sapiens, HEK-293T
Outline: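 Luciferase-based WNT/β-catenin pathway reporter in human HEK293 cells, run as in earlier work with a reference tankyrase inhibitor included. Each concentration tested in triplicate. IC50 derived by curve fitting, with T/F-tests applied to the fit.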

Salmonella typhimurium [2] = experiment: Genotoxicity in Salmonella typhimurium TA100 in presence of rat liver S9 fraction by Ames test; assay type: toxicity, organism-based; conditions: salmonella enterica subsp. enterica serovar typhimurium
[3] = Metabolic stability in human liver microsomes assessed as intrinsic clearance measured per mg protein incubated up to 60 mins in presence of NADPH by UPLC-MS/MS analysis; assay type: ADME, Microsome
[4] = Metabolic stability in mouse liver microsomes assessed as intrinsic clearance measured per mg protein incubated up to 60 mins in presence of NADPH by UPLC-MS/MS analysis; assay type: ADME, Microsome; conditions: read-out: CLH
[5] = Apparent permeability across apical to basolateral side in human Caco-2 cells at 10 uM incubated for 120 mins by LC-MS/MS analysis; assay type: ADME, cell-based
Salmonella typhimurium [6] = experiment: Genotoxicity in Salmonella typhimurium TA98 in presence of rat liver S9 fraction by Ames test; assay type: toxicity, organism-based; conditions: salmonella enterica subsp. enterica serovar typhimurium
COLO 320DM [7] = experiment: Inhibition of Wnt/beta-catenin signaling pathway in human COLO 320DM cells assessed as reduction in NKD1 level qRT-PCR analysis; assay type: cell-based; conditions: dose 0.1-100 nM
COLO 320DM [8] = experiment: Inhibition of Wnt/beta-catenin signaling pathway in human COLO 320DM cells assessed as reduction in nuclear beta-catenin level at 0.1 to 100 nM by immunoblot analysis; assay type: cell-based; conditions: dose 0.1-100 nM
COLO 320DM [9] = experiment: Inhibition of Wnt/beta-catenin signaling pathway in human COLO 320DM cells assessed as reduction in APCDD1 level qRT-PCR analysis; assay type: cell-based; conditions: dose 0.1-100 nM
COLO 320DM [10] = experiment: Inhibition of Wnt/beta-catenin signaling pathway in human COLO 320DM cells assessed as reduction in AXIN2 level qRT-PCR analysis; assay type: cell-based; conditions: dose 0.1-100 nM
COLO 320DM [11] = experiment: Inhibition of Wnt/beta-catenin signaling pathway in human COLO 320DM cells assessed as stabilization of AXIN1 at 0.1 to 100 nM by immunoblot analysis; assay type: cell-based; conditions: dose 0.1-100 nM
[12] = biological target: T1, Nuclear receptor subfamily 1 group I member 2 (Homo sapiens, UniProt O75469); experiment: Inhibition of PXR (unknown origin) at 100 uM
T1 sequence (O75469 whole entry): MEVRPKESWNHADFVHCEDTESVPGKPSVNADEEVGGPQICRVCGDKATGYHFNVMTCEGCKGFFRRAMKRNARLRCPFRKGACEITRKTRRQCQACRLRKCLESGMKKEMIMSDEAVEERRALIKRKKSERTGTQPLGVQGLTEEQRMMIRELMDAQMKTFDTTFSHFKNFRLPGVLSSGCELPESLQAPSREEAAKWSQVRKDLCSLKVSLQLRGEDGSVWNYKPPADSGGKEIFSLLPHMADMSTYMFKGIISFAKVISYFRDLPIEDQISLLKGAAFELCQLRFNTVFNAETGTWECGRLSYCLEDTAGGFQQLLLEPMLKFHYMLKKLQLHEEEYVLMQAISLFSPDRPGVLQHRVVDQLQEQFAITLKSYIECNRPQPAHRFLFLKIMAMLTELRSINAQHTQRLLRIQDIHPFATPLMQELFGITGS

COLO 320DM [13] = experiment: Inhibition of Wnt/beta-catenin signaling pathway in human COLO 320DM cells assessed as effect on TNKS1/2 level by immunoblot analysis; assay type: cell-based; conditions: dose 0.1-100 nM
COLO 320DM [14] = experiment: Inhibition of Wnt/beta-catenin signaling pathway in human COLO 320DM cells assessed as reduction in cytoplasmic beta-catenin level at 0.1 to 100 nM by immunoblot analysis; assay type: cell-based; conditions: dose 0.1-100 nM
COLO 320DM [15] = experiment: Inhibition of Wnt/beta-catenin signaling pathway in human COLO 320DM cells assessed as reduction in DKK1 level qRT-PCR analysis; assay type: cell-based; conditions: dose 0.1-100 nM
COLO 320DM [16] = experiment: Inhibition of Wnt/beta-catenin signaling pathway in human COLO 320DM cells assessed as stabilization of AXIN2 at 0.1 to 100 nM by immunoblot analysis; assay type: cell-based; conditions: dose 0.1-100 nM

With `CCOc1ccc(-c2nnc([C@H]3C[C@H](NC(=O)c4ccnc5cccnc45)C3)n2-c2ccccc2F)nc1` the IC50 [1] was 630 pM.

With `CCOc1ccc(-c2nnc([C@H]3C[C@H](NC(=O)c4ccnc5cc(F)cnc45)C3)n2-c2ccccc2F)nc1` the IC50 [1] was 170 pM.

In the case of `CCOc1ccc(-c2nnc([C@H]3C[C@H](NC(=O)c4ccccn4)C3)n2-c2ccccc2F)nc1`, the Activity (Salmonella typhimurium [2]) is reported as “Non-Toxic”, the microsomal CLint [3] is reported as under 5 µL/min/mg and the microsomal CLint [4] is reported as 27 µL/min/mg. For the same molecule, the Papp A→B at 2 h, 10 µM [5] was 39.5 ×10⁻⁶ cm/s and the Activity (Salmonella typhimurium [6]) was “Non-Toxic”.

In the case of `CCOc1ccc(-c2nnc([C@H]3C[C@H](NC(=O)c4cccc5nccnc45)C3)n2-c2ccccc2F)nc1`, the inhibition (COLO 320DM [7]) is reported as “Dose-Dependent Effect”, the Activity (Salmonella typhimurium [2]) is reported as “Non-Toxic” and the inhibition (COLO 320DM [8]) is reported as “Active”. For the same molecule, the inhibition (COLO 320DM [9]) was “Dose-Dependent Effect”, the inhibition (COLO 320DM [10]) was “Dose-Dependent Effect” and the inhibition (COLO 320DM [11]) was “Active”. The IC50 [12] was “Not Active”, the Activity (Salmonella typhimurium [6]) was “Non-Toxic” and the inhibition (COLO 320DM [13]) was “Dose-Dependent Effect”. The inhibition (COLO 320DM [14]) was “Active”, the inhibition (COLO 320DM [15]) was “Dose-Dependent Effect” and the inhibition (COLO 320DM [16]) was “Active”.
